From article PMC6536312 (Bioorganic & medicinal chemistry, 2019)
Where two headings read alike, the source gives them in different places.

What was measured:
σ2 receptor [1] = biological target: T1, σ2 receptor (Rattus norvegicus, UniProt Q5U3Y7); test: Radioligand binding assay at sigma-2 receptor; conditions: for fold lower affinity at the σ2 receptor than compound 3: vs compound 3
T1 sequence (Q5U3Y7 1-176): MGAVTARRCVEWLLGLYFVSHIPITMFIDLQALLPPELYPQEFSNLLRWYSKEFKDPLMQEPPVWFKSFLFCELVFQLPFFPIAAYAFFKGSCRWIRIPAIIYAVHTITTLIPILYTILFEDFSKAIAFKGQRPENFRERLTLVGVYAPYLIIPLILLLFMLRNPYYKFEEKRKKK

σ1 receptor = σ1 receptor (Cavia porcellus, UniProt Q60492); test: Radioligand binding assay at sigma-1 receptor
MDA-MB-231 cells = test: Cell viability study; assay type: cell-based, human
Procedure, shortened: (§1)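 Cells were maintained in high-glucose GlutaMax DMEM with 10% heat-inactivated FBS. They were seeded at 20,000/well, left overnight in 5% FBS medium, then dosed in 1:9 DMSO/acetone against vehicle controls, redosed every 24 h for the 48 h and 72 h runs. Resazurin (0.02% in PBS) was added for 2-3 h, read at ex 560/em 590 nm. IC50 came from nonlinear regression of log concentration versus % control.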

σ2 receptor [2] = biological target: T1, σ2 receptor; conditions: previously reported; cited from earlier work
Panc-1 cells = test: Cell viability study; assay type: cell-based, human
Procedure, shortened: as §1

Sequence of σ1 receptor (Q60492 whole entry): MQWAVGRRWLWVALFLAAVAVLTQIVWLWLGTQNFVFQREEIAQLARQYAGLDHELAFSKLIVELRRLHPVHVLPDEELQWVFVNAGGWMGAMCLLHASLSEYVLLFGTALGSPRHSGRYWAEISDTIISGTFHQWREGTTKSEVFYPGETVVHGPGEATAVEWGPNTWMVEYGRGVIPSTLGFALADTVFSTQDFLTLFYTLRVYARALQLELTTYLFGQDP

O=C1c2ccc(Cl)cc2CC1CCN1CCCN(c2ccc(Cl)cc2)CC1 (stereo not shown) [Compound 8, 5-chloro-2-(2-(4-(4-chlorophenyl)-1,4-diazepan-1-yl)ethyl)-2,3-dihydro-1H-inden-1-one]
fold lower affinity at the σ2 receptor than compound 3 (σ2 receptor [1]): over 31 fold

O=C1c2ccccc2CC1CCN1CCCN(c2ccc(Cl)cc2)CC1 (stereo not shown) [Compound 4, 2-(2-(4-(4-chlorophenyl)-1,4-diazepan-1-yl)ethyl)-2,3-dihydro-1H-inden-1-one]
fold higher affinity than compound 3 at the σ1 receptor (σ1 receptor; vs compound 3): 3 fold | fold lower affinity at the σ2 receptor than compound 3 (σ2 receptor [1]): over 7 fold

N.N.[Cl][Pt][Cl] [Cisplatin]
IC50 (MDA-MB-231 cells; read-out: IC50 (48 h), cell viability, MDA-MB-231, 48 h treatment): 50 ± 9.8 µM | IC50 (MDA-MB-231 cells; read-out: IC50 (72 h), cell viability, MDA-MB-231, 72 h treatment): 64.2 ± 4.3 µM

O=C(CCCN1CCCN(c2ccc(Cl)cc2)CC1)c1ccc(F)cc1 [Compound 1, 4-(4-(4-chlorophenyl)-1,4-diazepan-1-yl)-1-(4-fluorophenyl)butan-1-one]
Ki(σ1)/Ki(σ2) (σ2 receptor [2]): 4.3 | IC50, cell viability (Panc-1 cells): sub-micromolar

O/N=C(\CCCN1CCCN(c2ccc(Cl)cc2)CC1)c1ccc(F)cc1 [Compound 12, 4-(4-(4-chlorophenyl)-1,4-diazepan-1-yl)-1-(4-fluorophenyl)butan-1-one oxime]
IC50, cell viability (Panc-1 cells): sub-micromolar

O=C1c2ccc(F)cc2CC1CCN1CCCN(c2ccc(Cl)cc2)CC1 (stereo not shown) [Compound 3]
fold lower affinity for the σ1 receptor compared to compound 1 (σ1 receptor; vs compound 1): more than 2 fold | fold higher affinity for σ2 receptor compared to compound 1 (σ2 receptor [1]; vs compound 1): greater than 9 fold
